# Tests used:
# [1] = target: Dual specificity mitogen-activated protein kinase kinase 4 (Homo sapiens) (UniProt P45985); test: Binding affinity to wild-type human partial length MEK4 (S84 to D399 residues) expressed in HEK293 cells at 1 uM by Kinomescan method relative to control; format: cell-based
# [2] = target: Tyrosine-protein kinase Blk (Homo sapiens) (UniProt P51451); test: Binding affinity to wild-type human partial length BLK (G211 to L503 residues) expressed in Escherichia coli BL21 at 1 uM by Kinomescan method relative to control
# Sequence of Tyrosine-protein kinase Blk (Homo sapiens) (P51451 2-505 limits assumed): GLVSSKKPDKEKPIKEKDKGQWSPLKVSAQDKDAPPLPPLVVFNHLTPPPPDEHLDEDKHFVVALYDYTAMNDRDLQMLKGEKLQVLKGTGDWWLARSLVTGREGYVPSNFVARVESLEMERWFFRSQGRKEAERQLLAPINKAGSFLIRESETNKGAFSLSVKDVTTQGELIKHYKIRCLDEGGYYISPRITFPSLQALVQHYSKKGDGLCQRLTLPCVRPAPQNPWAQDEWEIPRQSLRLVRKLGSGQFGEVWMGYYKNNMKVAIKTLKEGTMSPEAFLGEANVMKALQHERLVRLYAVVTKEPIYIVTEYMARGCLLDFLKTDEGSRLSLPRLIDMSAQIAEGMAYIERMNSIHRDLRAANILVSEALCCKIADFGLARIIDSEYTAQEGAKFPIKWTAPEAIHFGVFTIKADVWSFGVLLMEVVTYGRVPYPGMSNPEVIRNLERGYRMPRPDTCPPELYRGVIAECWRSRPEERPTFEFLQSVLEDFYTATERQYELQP
# [3] = target: Leucine-rich repeat serine/threonine-protein kinase 2 (Homo sapiens, UniProt Q5S007); test: Inhibition of recombinant GST-tagged human LRRK2 (970 to 2527 residues) catalytic domain expressed in baculovirus expression system by ADAPTA assay
# [4] = target: Focal adhesion kinase 1 (Homo sapiens) (UniProt Q05397); test: Binding affinity to wild-type human partial length FAK (D402 to R696 residues) expressed in Escherichia coli BL21 at 1 uM by Kinomescan method relative to control
# [5] = target: Macrophage colony-stimulating factor 1 receptor (Homo sapiens) (UniProt P07333); test: Binding affinity to wild-type human partial length autoinhibited CSF1R (Y538 to S939 residues) expressed in HEK293 cells at 1 uM by Kinomescan method relative to control; format: cell-based; design: scale not given: the % may be the effect or the level left
# [6] = target: Proto-oncogene tyrosine-protein kinase receptor Ret (Homo sapiens) (UniProt P07949); test: Binding affinity to wild-type human partial length RET (E713 to D1014 residues) expressed in Escherichia coli BL21 at 1 uM by Kinomescan method relative to control
# [7] = target: Receptor tyrosine-protein kinase erbB-4 (Homo sapiens) (UniProt Q15303); test: Binding affinity to wild-type human partial length ERBB4 (L690 to K994 residues) expressed in Escherichia coli BL21 at 1 uM by Kinomescan method relative to control
# Sequence of Receptor tyrosine-protein kinase erbB-4 (Homo sapiens) (Q15303 whole entry, the tested form may be a part): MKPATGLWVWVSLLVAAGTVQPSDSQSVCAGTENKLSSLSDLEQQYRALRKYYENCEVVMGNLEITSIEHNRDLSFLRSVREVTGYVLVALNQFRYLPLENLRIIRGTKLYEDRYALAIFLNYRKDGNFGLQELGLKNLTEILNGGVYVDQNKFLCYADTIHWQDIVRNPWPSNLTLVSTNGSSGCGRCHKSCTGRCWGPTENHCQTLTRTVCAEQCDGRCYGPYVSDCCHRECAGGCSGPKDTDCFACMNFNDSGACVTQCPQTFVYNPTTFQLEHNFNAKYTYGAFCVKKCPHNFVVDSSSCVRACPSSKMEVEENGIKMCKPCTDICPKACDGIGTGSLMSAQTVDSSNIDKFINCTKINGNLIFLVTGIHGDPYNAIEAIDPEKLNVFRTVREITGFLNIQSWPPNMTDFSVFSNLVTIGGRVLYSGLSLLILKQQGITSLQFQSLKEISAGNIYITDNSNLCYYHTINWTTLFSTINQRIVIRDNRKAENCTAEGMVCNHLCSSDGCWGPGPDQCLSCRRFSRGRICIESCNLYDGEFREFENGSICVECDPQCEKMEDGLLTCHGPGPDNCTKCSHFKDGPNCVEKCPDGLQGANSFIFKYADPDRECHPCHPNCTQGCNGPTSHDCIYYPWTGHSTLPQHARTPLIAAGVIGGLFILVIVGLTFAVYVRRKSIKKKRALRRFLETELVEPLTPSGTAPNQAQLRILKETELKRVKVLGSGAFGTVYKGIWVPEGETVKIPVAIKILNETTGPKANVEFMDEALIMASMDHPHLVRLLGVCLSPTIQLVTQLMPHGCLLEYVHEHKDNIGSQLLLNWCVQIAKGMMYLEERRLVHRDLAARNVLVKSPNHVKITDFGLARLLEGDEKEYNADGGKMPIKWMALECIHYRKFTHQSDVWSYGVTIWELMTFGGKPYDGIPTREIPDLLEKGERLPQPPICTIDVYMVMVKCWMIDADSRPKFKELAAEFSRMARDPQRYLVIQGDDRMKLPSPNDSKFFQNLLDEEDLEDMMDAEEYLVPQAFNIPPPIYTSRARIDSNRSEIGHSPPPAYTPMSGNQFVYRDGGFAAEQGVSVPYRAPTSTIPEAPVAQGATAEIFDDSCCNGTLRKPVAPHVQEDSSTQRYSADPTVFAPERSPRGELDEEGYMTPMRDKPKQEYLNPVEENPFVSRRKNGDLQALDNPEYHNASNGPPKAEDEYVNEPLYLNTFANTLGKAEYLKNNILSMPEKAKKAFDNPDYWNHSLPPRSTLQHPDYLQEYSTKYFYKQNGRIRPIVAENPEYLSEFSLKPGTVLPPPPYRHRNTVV
# [8] = target: Discoidin domain-containing receptor 2 (Homo sapiens) (UniProt Q16832); test: Binding affinity to wild-type human partial length DDR2 (V555 to E855 residues) expressed in HEK293 cells at 1 uM by Kinomescan method relative to control; format: cell-based
# Sequence of Discoidin domain-containing receptor 2 (Homo sapiens) (Q16832 whole entry, the tested form may be a part): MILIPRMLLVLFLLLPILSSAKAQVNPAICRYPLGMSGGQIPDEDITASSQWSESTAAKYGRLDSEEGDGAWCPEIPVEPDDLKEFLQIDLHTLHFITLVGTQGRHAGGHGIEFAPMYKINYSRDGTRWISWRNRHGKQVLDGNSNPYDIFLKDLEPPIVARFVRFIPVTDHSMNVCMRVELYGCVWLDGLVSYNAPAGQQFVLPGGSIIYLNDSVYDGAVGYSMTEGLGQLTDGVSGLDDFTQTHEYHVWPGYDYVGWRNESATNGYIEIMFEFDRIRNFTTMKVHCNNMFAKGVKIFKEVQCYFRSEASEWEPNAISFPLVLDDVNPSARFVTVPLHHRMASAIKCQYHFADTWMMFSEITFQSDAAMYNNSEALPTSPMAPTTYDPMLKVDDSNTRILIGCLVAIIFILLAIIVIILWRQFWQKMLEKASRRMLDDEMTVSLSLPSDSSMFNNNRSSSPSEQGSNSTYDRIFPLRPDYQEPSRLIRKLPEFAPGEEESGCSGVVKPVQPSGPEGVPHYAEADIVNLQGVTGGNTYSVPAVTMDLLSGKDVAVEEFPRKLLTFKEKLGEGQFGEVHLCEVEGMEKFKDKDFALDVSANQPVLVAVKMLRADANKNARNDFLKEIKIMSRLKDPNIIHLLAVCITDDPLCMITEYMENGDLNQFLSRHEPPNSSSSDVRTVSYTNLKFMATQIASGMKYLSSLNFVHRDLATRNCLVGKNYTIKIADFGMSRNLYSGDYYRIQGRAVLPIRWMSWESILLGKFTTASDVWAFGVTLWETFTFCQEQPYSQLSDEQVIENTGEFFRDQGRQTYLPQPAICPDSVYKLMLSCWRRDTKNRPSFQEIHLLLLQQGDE
# [9] = target: Mitogen-activated protein kinase kinase kinase 5 (Homo sapiens) (UniProt Q99683); test: Binding affinity to wild-type human partial length ASK1 (E648 to S964 residues) expressed in Escherichia coli BL21 at 1 uM by Kinomescan method relative to control
# Summary of the method: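 Kinome-wide competition binding panel run by an outside provider, with each compound tested at a single concentration. Activity is read against the kinase panel.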
# [10] = target: Serine/threonine-protein kinase NIM1 (Homo sapiens) (UniProt Q8IY84); test: Binding affinity to wild-type human partial length NIM1 (Q44 to N355 residues) expressed in HEK293 cells at 1 uM by Kinomescan method relative to control; format: cell-based
# [11] = target: Activated CDC42 kinase 1 (Homo sapiens) (UniProt Q07912); test: Binding affinity to wild-type human partial length TNK2 (S159 to D474 residues) expressed in Escherichia coli BL21 at 1 uM by Kinomescan method relative to control
# [12] = target: Calcium/calmodulin-dependent protein kinase type II subunit gamma (Homo sapiens) (UniProt Q13555); test: Binding affinity to wild-type human partial length CAMK2G (R9 to A303 residues) expressed in Escherichia coli BL21 at 1 uM by Kinomescan method relative to control
# [13] = target: Tyrosine-protein kinase Tec (Homo sapiens) (UniProt P42680); test: Binding affinity to wild-type human partial length TEC (L341 to D620 residues) expressed in Escherichia coli BL21 at 1 uM by Kinomescan method relative to control
# Sequence of Tyrosine-protein kinase Tec (Homo sapiens) (P42680 whole entry, the tested form may be a part): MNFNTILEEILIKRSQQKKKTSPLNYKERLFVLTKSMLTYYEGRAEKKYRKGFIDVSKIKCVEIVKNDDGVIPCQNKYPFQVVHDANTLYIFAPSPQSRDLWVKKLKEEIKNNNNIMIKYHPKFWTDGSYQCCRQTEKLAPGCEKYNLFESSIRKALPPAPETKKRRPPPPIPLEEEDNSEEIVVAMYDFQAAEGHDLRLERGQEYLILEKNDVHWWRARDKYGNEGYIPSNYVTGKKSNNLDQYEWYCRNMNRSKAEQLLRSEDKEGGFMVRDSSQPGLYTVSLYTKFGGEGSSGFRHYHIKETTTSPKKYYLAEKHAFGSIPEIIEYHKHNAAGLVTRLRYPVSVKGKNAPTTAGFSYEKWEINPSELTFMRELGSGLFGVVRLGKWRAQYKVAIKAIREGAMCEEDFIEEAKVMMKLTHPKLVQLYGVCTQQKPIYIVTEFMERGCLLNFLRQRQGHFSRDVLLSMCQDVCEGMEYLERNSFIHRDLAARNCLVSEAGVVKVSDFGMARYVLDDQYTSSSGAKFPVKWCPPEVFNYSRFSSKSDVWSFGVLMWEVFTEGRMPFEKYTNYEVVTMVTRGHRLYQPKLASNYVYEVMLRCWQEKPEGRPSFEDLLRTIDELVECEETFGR
# [14] = target: Ephrin type-A receptor 2 (Homo sapiens) (UniProt P29317); test: Binding affinity to wild-type human partial length EPHA2 (T593 to V891 residues) expressed in Escherichia coli BL21 at 1 uM by Kinomescan method relative to control
# Sequence of Ephrin type-A receptor 2 (Homo sapiens) (P29317 whole entry, the tested form may be a part): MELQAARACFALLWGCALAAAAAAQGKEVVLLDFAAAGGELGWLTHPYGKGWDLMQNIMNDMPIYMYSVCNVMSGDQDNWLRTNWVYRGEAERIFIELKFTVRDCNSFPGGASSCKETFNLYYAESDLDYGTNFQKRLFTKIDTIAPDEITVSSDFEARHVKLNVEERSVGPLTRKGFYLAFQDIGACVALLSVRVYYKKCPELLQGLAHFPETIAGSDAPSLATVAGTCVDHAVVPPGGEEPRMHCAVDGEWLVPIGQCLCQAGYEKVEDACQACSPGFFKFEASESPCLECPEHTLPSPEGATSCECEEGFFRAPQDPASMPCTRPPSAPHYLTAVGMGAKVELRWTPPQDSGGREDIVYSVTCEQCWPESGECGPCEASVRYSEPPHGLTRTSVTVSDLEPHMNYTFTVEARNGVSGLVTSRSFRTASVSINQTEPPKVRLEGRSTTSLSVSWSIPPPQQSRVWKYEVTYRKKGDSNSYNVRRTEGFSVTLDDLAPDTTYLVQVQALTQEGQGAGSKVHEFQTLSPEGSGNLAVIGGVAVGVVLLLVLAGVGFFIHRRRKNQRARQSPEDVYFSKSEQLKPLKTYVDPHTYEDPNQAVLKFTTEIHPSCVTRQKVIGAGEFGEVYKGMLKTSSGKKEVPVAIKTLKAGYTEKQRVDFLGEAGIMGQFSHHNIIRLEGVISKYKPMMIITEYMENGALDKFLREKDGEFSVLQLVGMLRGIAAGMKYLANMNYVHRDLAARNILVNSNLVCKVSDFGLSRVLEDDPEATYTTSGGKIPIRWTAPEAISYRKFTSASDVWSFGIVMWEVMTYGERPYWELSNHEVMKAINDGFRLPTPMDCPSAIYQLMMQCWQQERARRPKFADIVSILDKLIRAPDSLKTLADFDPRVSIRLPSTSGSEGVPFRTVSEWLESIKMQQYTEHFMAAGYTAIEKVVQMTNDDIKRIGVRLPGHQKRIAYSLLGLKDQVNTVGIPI
# [15] = target: Mitogen-activated protein kinase 1 (Homo sapiens) (UniProt P28482); test: Binding affinity to wild-type human full length ERK2 (M1 to S360 residues) expressed in Escherichia coli BL21 at 1 uM by Kinomescan method relative to control
# Summary of the method: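 Run as one kinome-wide competition binding panel with each compound at a single fixed concentration. Results were plotted as a kinome-wide selectivity map.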
# [16] = target: Phosphatidylinositol 4-phosphate 3-kinase C2 domain-containing subunit beta (Homo sapiens) (UniProt O00750); test: Binding affinity to wild-type human partial length PIK3C2B (M1 to L1634 residues) expressed in HEK293 cells at 1 uM by Kinomescan method relative to control; format: cell-based
# [17] = target: Bone morphogenetic protein receptor type-1B (Homo sapiens) (UniProt O00238); test: Binding affinity to wild-type human partial length BMPR1B (D178 to L502 residues) expressed in HEK293 cells at 1 uM by Kinomescan method relative to control; format: cell-based
# [18] = target: Mitogen-activated protein kinase kinase kinase 4 (Homo sapiens) (UniProt Q9Y6R4); test: Binding affinity to wild-type human partial length MAP3K4 (G1319 to E1608 residues) expressed in Escherichia coli BL21 at 1 uM by Kinomescan method relative to control
# [19] = target: Activin receptor type-1-like (Homo sapiens) (UniProt P37023); test: Binding affinity to wild-type human ACVRL1 (L164 to Q503 residues) expressed in Escherichia coli BL21 at 1 uM by Kinomescan method relative to control
# Sequence of Activin receptor type-1-like (Homo sapiens) (P37023 whole entry, the tested form may be a part): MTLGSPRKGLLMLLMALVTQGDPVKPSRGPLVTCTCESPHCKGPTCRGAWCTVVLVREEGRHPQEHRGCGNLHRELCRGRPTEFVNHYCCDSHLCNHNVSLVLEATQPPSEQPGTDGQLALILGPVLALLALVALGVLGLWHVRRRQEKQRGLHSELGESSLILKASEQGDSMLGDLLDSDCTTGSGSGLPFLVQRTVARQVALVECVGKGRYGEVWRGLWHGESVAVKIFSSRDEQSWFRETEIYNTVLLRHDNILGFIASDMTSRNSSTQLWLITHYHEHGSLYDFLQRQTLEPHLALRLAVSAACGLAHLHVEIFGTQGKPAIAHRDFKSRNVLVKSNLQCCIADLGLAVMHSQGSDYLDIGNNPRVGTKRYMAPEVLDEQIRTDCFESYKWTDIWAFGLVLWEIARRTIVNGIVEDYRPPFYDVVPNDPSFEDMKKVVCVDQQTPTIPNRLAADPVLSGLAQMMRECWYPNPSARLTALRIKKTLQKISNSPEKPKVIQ
# [20] = target: Cyclin-dependent kinase 2 homolog (Plasmodium falciparum (isolate 3D7)) (UniProt P61075); test: Binding affinity to wild-type Plasmodium falciparum full length PK5 (M1 to N288 residues) expressed in HEK293 cells at 1 uM by Kinomescan method relative to control; format: cell-based
# Sequence of Cyclin-dependent kinase 2 homolog (Plasmodium falciparum (isolate 3D7)) (P61075 whole entry, the tested form may be a part): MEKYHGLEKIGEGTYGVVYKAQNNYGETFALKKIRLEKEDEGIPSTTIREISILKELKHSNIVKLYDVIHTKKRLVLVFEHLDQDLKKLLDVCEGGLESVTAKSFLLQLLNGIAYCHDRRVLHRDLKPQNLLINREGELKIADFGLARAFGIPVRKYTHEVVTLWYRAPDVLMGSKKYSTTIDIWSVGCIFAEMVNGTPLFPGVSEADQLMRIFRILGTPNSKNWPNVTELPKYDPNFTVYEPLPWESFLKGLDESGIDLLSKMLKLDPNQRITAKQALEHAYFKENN
# Aurora kinase A = target: T1, Aurora kinase A (Homo sapiens, UniProt O14965); test: Inhibition of Aurora A auto-phosphorylation in human HCT116 cells after 4 hrs by Western blot analysis; format: cell-based
# T1 sequence (O14965 whole entry): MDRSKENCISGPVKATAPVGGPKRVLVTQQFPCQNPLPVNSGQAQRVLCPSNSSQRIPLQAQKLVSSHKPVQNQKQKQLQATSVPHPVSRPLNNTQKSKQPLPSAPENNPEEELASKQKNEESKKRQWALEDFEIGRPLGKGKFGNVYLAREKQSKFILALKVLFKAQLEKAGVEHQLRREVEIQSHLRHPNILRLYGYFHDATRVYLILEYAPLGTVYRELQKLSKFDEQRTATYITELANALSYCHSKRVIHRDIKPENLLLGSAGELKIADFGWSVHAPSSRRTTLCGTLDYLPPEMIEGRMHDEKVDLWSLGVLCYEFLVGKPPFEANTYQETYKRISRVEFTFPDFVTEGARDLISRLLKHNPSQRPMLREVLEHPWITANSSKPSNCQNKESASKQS
# Summary of the method: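 Cells treated with compound in dose response for 4 h. Phospho-Aurora A (auto-phosphorylation) read by western blot. EC50 derived from dose-response curves over three replicate experiments.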
# [21] = tested on: Phosphatidylinositol 4,5-bisphosphate 3-kinase catalytic subunit alpha isoform (Homo sapiens), P42336 [H1047L]; test: Binding affinity to human partial length PIK3CA H1047L mutant (R108 to N1068 residues) expressed in HEK293 cells at 1 uM by Kinomescan method relative to control; format: cell-based
smiles,measurement,setting,value
C=CC(=O)Nc1ccc(C(=O)Nc2ccc(Nc3ncc4c(n3)N(C)c3ccc(C)cc3C(=O)N4C)cc2)cc1,Activity,[1],100%
same,Activity,[2],96%
same,IC50,[3],754 nM
same,Activity,[4],92%
same,Activity,[5],100%
same,Activity,[6],86%
same,Activity,[7],96%
same,Activity,[8],96%
same,Activity,[9],100%
same,Activity,[10],98%
same,Activity,[11],96%
same,Activity,[12],100%
same,Activity,[13],100%
same,Activity,[14],93%
same,Activity,[15],99%
same,Activity,[16],98%
same,Activity,[17],100%
same,Activity,[18],100%
same,Activity,[19],92%
same,Activity,[20],96%
same,EC50,Aurora kinase A,5.8 nM
same,Activity,[21],63%
CCC(=O)Nc1ccc(C(=O)Nc2ccc(Nc3ncc4c(n3)N(C)c3ccc(C)cc3C(=O)N4C)cc2)cc1,Activity,[1],88%
same,Activity,[2],74%
same,IC50,[3],714 nM
same,Activity,[4],99%
same,Activity,[5],65%
same,Activity,[6],88%
same,Activity,[7],96%
same,Activity,[8],89%
same,Activity,[9],99%
same,Activity,[10],100%
same,Activity,[11],86%
same,Activity,[12],97%
same,Activity,[13],93%
same,Activity,[14],96%
same,Activity,[15],87%
same,Activity,[16],79%
same,Activity,[17],62%
same,Activity,[18],100%
same,Activity,[19],90%
same,Activity,[20],94%
same,EC50,Aurora kinase A,38 nM
same,Activity,[21],70%
